Measurements taken from ChEMBL document CHEMBL4732029, “Synthesis and evaluation of bis(imino)anthracene derivatives as G-quadruplex ligands” (RSC Med Chem, 2021).

Key:
Assay type in all cases: functional, cell-based
HeLa [1] = experiment: Cytotoxicity against human HeLa cells
How it was run: (§1)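 HeLa cells (ATCC CCL-2) were exposed to each compound at 100, 30, 10 and 1 µM for 24 h. Viability was read by PrestoBlue absorbance and normalized to a DMSO negative control; doxorubicin served as positive control. Data are mean and SEM. IC50 came from the percentage viability plotted against log concentration, with R squared reported.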

HeLa [2] = experiment: Cytotoxicity against human HeLa cells assessed as reduction in cell viability incubated for 24 hrs by presto blue assay; how it was run: as §1
HeLa [3] = experiment: Cytotoxicity against human HeLa cells assessed as reduction in cell viability incubated for 24 hrs by MTT assay

Compound	IC50 (HeLa [1]) [µM]	IC50 (HeLa [2]) [µM]	other results
CN(C)CCNC(=O)c1cccn2c(=O)c3cc4ccccc4cc3nc12	0.46	–	–
COc1cccc2c1C(=O)c1c(O)c3c(c(O)c1C2=O)C[C@@](O)(C(=O)CO)C[C@@H]3O[C@H]1C[C@H](N)[C@H](O)[C@H](C)O1 [DOXORUBICIN]	0.374	–	–
COc1cccc2c1C(=O)c1c(O)c3c(c(O)c1C2=O)C[C@@](O)(C(=O)CO)C[C@@H]3O[C@H]1C[C@H](N2CCO[C@H](OC)C2)[C@H](O)[C@H](C)O1 [NEMORUBICIN]	0.08	–	–
Cc1cnc(CNC(=O)c2c(=O)c3ccc(N4CCCN(C)CC4)nc3n3c2sc2ccccc23)cn1 [CX-5461]	6.89	–	–
C(=N\CCc1c[nH]c2ccccc12)/c1c2ccccc2c(/C=N/CCc2c[nH]c3ccccc23)c2ccccc12	–	30.6	–
CN1CCC[C@H]1CCNC(=O)c1cn2c3c(c(N4CCC(c5cnccn5)C4)c(F)cc3c1=O)Oc1cc3ccccc3cc1-2 (stereo partly specified) [QUARFLOXIN]	4.44	–	–
Cc1cc2c3c([n+](C)c4ccc(F)cc4c3c1)-c1cc(F)ccc1N2C	0.2	–	–
C(=N\CCN1CCCCC1)/c1c2ccccc2c(/C=N/CCN2CCCCC2)c2ccccc12	–	23.8	–
CN(C)c1ccc(Nc2c3ccc(NC(=O)CCN4CCCC4)cc3nc3cc(NC(=O)CCN4CCCC4)ccc23)cc1	–	–	IC50 (HeLa [3]): 5.25 µM
C(=N\Cc1ccc2c(c1)OCO2)/c1c2ccccc2c(/C=N/Cc2ccc3c(c2)OCO3)c2ccccc12	–	18	–
Cc1cnc(/N=C/c2c3ccccc3c(/C=N/c3ncc(C)s3)c3ccccc23)s1	–	20.5	–
